ChEMBL document CHEMBL3774315, “Discovery of new low-molecular-weight p53-Mdmx disruptors and their anti-cancer activities” (Bioorg Med Chem, 2016)
Active and inactive are the calls of the source. The rule behind the calls is not given here.

Experiments:
[1] = biological target: Tumour suppressor protein p53/Mdm4 (Homo sapiens, UniProt O15151+P04637); test: Inhibition of Flag-tagged p53/GST-tagged Mdmx (unknown origin) expressed in Escherichia coli BL21 after 1 hr by ELISA microplate reader method
[2] = biological target: Tumour suppressor p53/oncoprotein Mdm2 (Homo sapiens, UniProt P04637+Q00987); test: Inhibition of Flag-tagged p53/GST-tagged Mdm2 (unknown origin) expressed in Escherichia coli BL21 after 1 hr by ELISA microplate reader method
[3] = biological target: Cellular tumor antigen p53/Peptidyl-prolyl cis-trans isomerase D (Homo sapiens, UniProt P04637+Q08752); test: Inhibition of Flag-tagged p53/GST-tagged PPID (unknown origin) expressed in Escherichia coli BL21 after 1 hr by ELISA microplate reader method
[4] = biological target: Cellular tumor antigen p53/Death-associated protein kinase 1 (Homo sapiens, UniProt P04637+P53355); test: Inhibition of Flag-tagged p53/GST-tagged DAPK1 (unknown origin) expressed in Escherichia coli BL21 after 1 hr by ELISA microplate reader method
MDA-MB-468 = test: Cytotoxicity against human MDA-MB-468 cells expressing mutant p53 assessed as growth inhibition after 48 hrs by crystal violet staining based spectrophotometry; format: functional, cell-based
Summary of the method: (§1)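 Cells seeded at 2 × 10^4 per well and held 24 h at 37 °C in 5% CO2. Serial dilutions (0, 10, 15, 20, 25 or 30 µM) then added for 48 h. Cells stained 15 min with crystal violet (0.75% dye, 0.25% NaCl, 1.75% formaldehyde, 50% EtOH) and read at 600 nm. Viability is expressed as percent of untreated control.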

MCF7 [5] = test: Cytotoxicity against human MCF7 cells expressing WT p53 and Mdmx assessed as growth inhibition after 48 hrs by crystal violet staining based spectrophotometry; format: functional, cell-based; summary of the method: as §1
A-427 = test: Cytotoxicity against human A427 cells expressing WT p53 and Mdmx assessed as growth inhibition after 48 hrs by crystal violet staining based spectrophotometry; format: functional, cell-based; summary of the method: as §1
A-431 = test: Cytotoxicity against human A431 cells expressing mutant p53 assessed as growth inhibition after 48 hrs by crystal violet staining based spectrophotometry; format: functional, cell-based; summary of the method: as §1
HCT-116 = test: Cytotoxicity against human HCT116 cells expressing WT p53 and Mdmx assessed as growth inhibition after 48 hrs by crystal violet staining based spectrophotometry; format: functional, cell-based; summary of the method: as §1
MCF7 [6] = test: Upregulation of p21 in human MCF7 cells after 24 hrs by Western blot analysis; format: functional, cell-based
Summary of the method: (§2)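 MCF-7 cells plated at 1.0 × 10^6 per 60-mm dish, grown 24 h, washed and given fresh medium for another 24 h. Treated with compound or 0.1% DMSO for 24 or 48 h. Floating and adherent cells lysed in Tris/NaCl/EDTA/EGTA/NP-40 buffer with Na3VO4, NaF, DTT, PMSF and protease inhibitors. 10 µg protein separated by SDS-PAGE, probed with primary antibodies at 1:1000, detected by ECL chemiluminescence.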

MCF7 [7] = test: Upregulation of Mdm2 in human MCF7 cells after 24 hrs by Western blot analysis; format: functional, cell-based; summary of the method: as §2
MCF7 [8] = test: Upregulation of p53 in human MCF7 cells after 24 hrs by Western blot analysis; format: functional, cell-based; summary of the method: as §2
MCF7 [9] = test: Increase in p53 expression in human MCF7 cells nuclei after 24 hrs by DAPI staining based immunofluorescence microscopy; format: functional, cell-based
Summary of the method: (§3)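 Cells seeded at 3.0 × 10^4/mL in chamber slides and grown 24 h, then exposed to 10 µM sample for a further 24 h. Fixed in 3% paraformaldehyde (25 °C, 30 min), permeabilized with 0.05% Triton X-100 and blocked with 3% BSA. Stained with anti-p53 (1:50, overnight, 4 °C) and an Alexa 488 secondary (1:200, 30 min). Nuclei counterstained with DAPI; examined by fluorescence/confocal microscopy.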

IMR-32 = test: Increase in p53 expression in human IMR32 cells nuclei after 24 hrs by DAPI staining based immunofluorescence microscopy; format: functional, cell-based; summary of the method: as §3
Mus musculus [10] = test: Toxicity in human HCT116 cells xenografted nude BALB/c mouse assessed as body weight loss at 100 mg/kg/day, po administered every other day until day 38 and measured on day 40; format: organism-based, HCT-116; conditions: in vivo
Summary of the method: (§4)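 HCT116 cells (1.5 × 10^6 per 100 µL Matrigel) injected s.c. into the backs of 6-week-old female BALB/c-nu/nu mice. Once tumors reached 70–143 mm3, compound (2.0 or 3.0 mg/200 µL) or vehicle (0.1% Tween 80, 200 µL) was given orally every other day until day 38. n = 6 or 9 treated, 7 control. Tumor length, width and body weight were monitored. Activity is mean treated tumor volume as a percentage of control.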

Mus musculus [11] = test: Toxicity in human HCT116 cells xenografted nude BALB/c mouse assessed as body weight loss at 150 mg/kg/day, po administered every other day until day 38 and measured on day 40; format: organism-based, HCT-116; conditions: in vivo; summary of the method: as §4
Mus musculus [12] = test: Upregulation of Mdm2 protein expression in human HCT116 cells xenografted nude BALB/c mouse tumors at 150 mg/kg/day, po administered every other day until day 38 and measured on day 40 by Western blot analysis; format: functional, organism-based; conditions: HCT-116
Summary of the method: (§5)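 Tumors excised at day 40 from orally dosed HCT116-xenograft nude mice, frozen in liquid nitrogen, ground and suspended in lysis buffer, then spun at 15,000 × g at 4 °C. 10 µg protein (measured by BCA) run on SDS-PAGE, blotted to PVDF and probed for p53, Mdm2, p21 and cleaved caspase 3 (1:1000) or full-length caspase 3 (3:1000). ECL detection.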

Mus musculus [13] = test: Upregulation of p53 protein expression in human HCT116 cells xenografted nude BALB/c mouse tumors at 150 mg/kg/day, po administered every other day until day 38 and measured on day 40 by Western blot analysis; format: functional, organism-based; conditions: HCT-116; summary of the method: as §5
Mus musculus [14] = test: Induction of apoptosis in human HCT116 cells xenografted nude BALB/c mouse tumors assessed as upregulation of caspase-3 protein expression at 150 mg/kg/day, po administered every other day until day 38 and measured on day 40 by Western blot analysis; format: functional, organism-based; conditions: HCT-116; summary of the method: as §5
[15] = Antitumor activity against human HCT116 cells xenografted in nude BALB/c mouse assessed as decrease in tumor growth at 100 mg/kg/day, po administered every other day until day 38 and measured on day 40; format: functional; conditions: HCT-116, po
Summary of the method: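 Female BALB/c-nu/nu mice, 6 weeks old, given HCT116 cells (1.5 × 10^6 in 100 µL Matrigel) subcutaneously in the back. Once tumours reached 70–143 mm3, drug (2.0 mg/200 µL) or vehicle (0.1% Tween 80, 200 µL) was given orally every other day to day 38. Tumour length/width and body weight were tracked. Result expressed as mean treated tumour volume as % of control mean.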

Mus musculus [16] = test: Upregulation of p21 protein expression in human HCT116 cells xenografted nude BALB/c mouse tumors at 150 mg/kg/day, po administered every other day until day 38 and measured on day 40 by Western blot analysis; format: functional, organism-based; conditions: HCT-116; summary of the method: as §5
[17] = Cytotoxicity against human TIG7 cells expressing wild-type p53 assessed as growth inhibition after 48 hrs by crystal violet staining based spectrophotometry; conditions: tig7, 48 h
Mus musculus [18] = test: Induction of apoptosis in human HCT116 cells xenografted nude BALB/c mouse tumors at 100 to 150 mg/kg/day, po administered every other day until day 38 and measured on day 40 by TUNEL assay; format: functional, organism-based; conditions: HCT-116
Summary of the method: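 Tumor sections from orally dosed HCT116-xenograft nude mice underwent TUNEL staining, performed by an outside service. TUNEL-positive cells were counted as a percentage of all cells over eight fields at ×20 magnification.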

Cellular tumor antigen p53/Peptidyl-prolyl cis-trans isomerase D, sequence (P04637 whole entry): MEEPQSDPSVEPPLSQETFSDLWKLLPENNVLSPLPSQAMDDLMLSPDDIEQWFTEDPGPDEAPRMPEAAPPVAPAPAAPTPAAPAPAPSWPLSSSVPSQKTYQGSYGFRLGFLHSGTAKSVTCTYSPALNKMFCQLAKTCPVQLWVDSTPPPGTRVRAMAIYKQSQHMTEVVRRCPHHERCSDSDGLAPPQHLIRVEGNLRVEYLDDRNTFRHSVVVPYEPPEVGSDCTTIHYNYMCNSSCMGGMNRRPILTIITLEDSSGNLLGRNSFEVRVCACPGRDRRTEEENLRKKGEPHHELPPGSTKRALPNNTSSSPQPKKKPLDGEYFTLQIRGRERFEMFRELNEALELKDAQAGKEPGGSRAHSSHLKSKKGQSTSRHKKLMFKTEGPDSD
Cellular tumor antigen p53/Peptidyl-prolyl cis-trans isomerase D, sequence (Q08752 whole entry): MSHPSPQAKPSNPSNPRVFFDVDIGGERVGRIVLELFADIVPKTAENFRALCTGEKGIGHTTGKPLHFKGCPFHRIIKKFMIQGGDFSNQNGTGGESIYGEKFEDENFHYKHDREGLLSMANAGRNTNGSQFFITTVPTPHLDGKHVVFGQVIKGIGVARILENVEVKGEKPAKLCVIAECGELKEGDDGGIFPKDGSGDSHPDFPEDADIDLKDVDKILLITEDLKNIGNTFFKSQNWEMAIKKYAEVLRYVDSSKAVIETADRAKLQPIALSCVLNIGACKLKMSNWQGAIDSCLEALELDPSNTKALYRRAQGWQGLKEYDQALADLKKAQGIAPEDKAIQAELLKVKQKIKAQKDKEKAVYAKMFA
Tumour suppressor protein p53/Mdm4, sequence (P04637 whole entry): as the sequence (P04637 whole entry) above
Tumour suppressor protein p53/Mdm4, sequence (O15151 whole entry): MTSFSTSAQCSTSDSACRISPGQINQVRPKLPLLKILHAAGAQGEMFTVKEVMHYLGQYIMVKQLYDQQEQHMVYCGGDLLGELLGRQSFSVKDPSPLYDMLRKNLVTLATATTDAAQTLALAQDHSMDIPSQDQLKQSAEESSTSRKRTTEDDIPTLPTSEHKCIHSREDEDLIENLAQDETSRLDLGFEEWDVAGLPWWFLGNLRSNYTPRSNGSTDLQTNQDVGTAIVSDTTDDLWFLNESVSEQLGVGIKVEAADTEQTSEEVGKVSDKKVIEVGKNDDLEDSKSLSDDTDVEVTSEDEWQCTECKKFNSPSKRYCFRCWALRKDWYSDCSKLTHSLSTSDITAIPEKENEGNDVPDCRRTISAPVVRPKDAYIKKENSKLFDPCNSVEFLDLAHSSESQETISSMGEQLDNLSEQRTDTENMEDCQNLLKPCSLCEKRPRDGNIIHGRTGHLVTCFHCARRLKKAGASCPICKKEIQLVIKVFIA
Tumour suppressor p53/oncoprotein Mdm2, sequence (P04637 whole entry): as the sequence (P04637 whole entry) above
Tumour suppressor p53/oncoprotein Mdm2, sequence (Q00987 whole entry): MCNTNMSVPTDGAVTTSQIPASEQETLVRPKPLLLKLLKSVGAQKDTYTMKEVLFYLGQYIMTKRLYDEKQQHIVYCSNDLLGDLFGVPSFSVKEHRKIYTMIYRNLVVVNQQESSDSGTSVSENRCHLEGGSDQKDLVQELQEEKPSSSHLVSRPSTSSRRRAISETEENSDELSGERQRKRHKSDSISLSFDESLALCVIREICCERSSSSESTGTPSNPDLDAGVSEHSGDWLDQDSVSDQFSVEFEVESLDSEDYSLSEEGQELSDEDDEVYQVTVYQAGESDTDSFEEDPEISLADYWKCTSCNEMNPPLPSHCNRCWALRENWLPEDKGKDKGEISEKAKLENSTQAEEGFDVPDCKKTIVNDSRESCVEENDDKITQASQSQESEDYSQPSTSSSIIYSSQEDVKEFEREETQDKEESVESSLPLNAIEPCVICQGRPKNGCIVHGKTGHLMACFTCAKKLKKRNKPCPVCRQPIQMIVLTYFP
Cellular tumor antigen p53/Death-associated protein kinase 1, sequence (P04637 whole entry): as the sequence (P04637 whole entry) above
Cellular tumor antigen p53/Death-associated protein kinase 1, sequence (P53355 whole entry): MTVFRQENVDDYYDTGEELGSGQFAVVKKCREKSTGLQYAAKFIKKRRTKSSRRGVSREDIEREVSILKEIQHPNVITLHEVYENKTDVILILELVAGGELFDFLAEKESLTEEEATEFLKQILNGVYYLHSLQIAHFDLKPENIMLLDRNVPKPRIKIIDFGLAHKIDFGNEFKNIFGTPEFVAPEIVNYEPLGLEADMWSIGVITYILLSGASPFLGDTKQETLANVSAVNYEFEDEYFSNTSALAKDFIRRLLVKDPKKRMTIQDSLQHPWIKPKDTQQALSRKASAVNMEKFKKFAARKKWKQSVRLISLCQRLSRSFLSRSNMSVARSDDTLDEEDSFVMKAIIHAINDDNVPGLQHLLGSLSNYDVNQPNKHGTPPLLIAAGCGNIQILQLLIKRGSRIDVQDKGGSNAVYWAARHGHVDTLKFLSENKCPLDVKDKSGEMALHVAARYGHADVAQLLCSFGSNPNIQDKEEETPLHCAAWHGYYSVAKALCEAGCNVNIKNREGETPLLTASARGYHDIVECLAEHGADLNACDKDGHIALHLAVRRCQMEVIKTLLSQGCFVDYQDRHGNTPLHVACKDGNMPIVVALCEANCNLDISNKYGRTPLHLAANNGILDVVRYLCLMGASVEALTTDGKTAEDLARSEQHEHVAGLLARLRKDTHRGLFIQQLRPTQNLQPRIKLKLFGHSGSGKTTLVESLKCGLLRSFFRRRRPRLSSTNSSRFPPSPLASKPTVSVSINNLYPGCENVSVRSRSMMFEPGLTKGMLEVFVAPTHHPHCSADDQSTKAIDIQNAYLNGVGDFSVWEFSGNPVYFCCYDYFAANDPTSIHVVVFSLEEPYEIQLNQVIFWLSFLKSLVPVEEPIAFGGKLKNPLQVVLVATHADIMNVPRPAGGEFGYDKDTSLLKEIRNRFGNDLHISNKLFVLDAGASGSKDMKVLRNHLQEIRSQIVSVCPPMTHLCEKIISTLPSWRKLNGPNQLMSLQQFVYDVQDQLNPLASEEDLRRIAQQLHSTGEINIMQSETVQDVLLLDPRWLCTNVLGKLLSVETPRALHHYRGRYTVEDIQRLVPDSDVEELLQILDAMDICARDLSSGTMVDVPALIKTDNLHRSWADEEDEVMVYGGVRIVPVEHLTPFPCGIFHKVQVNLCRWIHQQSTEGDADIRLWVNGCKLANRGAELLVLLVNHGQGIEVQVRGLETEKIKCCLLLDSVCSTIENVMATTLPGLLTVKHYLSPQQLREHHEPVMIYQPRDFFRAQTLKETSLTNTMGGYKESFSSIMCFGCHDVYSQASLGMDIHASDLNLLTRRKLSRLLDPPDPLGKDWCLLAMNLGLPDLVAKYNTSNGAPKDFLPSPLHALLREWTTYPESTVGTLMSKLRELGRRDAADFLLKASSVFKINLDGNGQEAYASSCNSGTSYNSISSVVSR

Row | SMILES | IC50 [1] | IC50 [2] | IC50 [3] | IC50 [4] | also measured
1 | CC(C)C(=O)Nc1ccccc1OC(=O)C(C)C | > 25 µM | > 25 µM | > 25 µM | > 25 µM | 
2 | CCCCCCCC(=O)Nc1ccccc1S | > 25 µM | > 25 µM | > 25 µM | > 25 µM | 
3 | COc1ccc(C2=N[C@@H](c3ccc(Cl)cc3)[C@@H](c3ccc(Cl)cc3)N2C(=O)N2CCNC(=O)C2)c(OC(C)C)c1 |  |  |  |  | Activity (MCF7 [6]): Active; Activity (MCF7 [7]): Active; Activity (MCF7 [8]): Active; Activity (MCF7 [9]): Active; Activity (IMR-32): Active
4 | CC(C)C(=O)Nc1ccccc1SC(=O)C(C)C | 1.5 µM | 13.1 µM | > 25 µM | > 25 µM | Activity (MCF7 [6]): Dose-dependent effect; Activity (MCF7 [7]): Dose-dependent effect; Activity (Mus musculus [10]): Non-toxic; Activity (Mus musculus [11]): Non-toxic; growth inhibition (GI) (MDA-MB-468): Active; Activity (MCF7 [8]): Dose-dependent effect; Activity (Mus musculus [12]): Active; Activity (MCF7 [9]): Active; growth inhibition (GI) (MCF7 [5]): Dose-dependent effect; Activity (Mus musculus [13]): Active; Activity (Mus musculus [14]): Active; growth inhibition (GI) (A-427): Dose-dependent effect; Activity (IMR-32): Active; growth inhibition (GI) (A-431): Active; T/C % at 100 mg/kg/day [15]: 49%; growth inhibition (GI) (HCT-116): Dose-dependent effect; Activity (Mus musculus [16]): Active; Activity [17]: Toxic; Activity (Mus musculus [18]): Dose-dependent effect
5 | CC(C)C(=O)Nc1ccccc1O | > 25 µM | > 25 µM | > 25 µM | > 25 µM | 
6 | O=C(Nc1ccccc1S)c1ccc(Cl)nc1 | 8.9 µM | 15.3 µM | > 25 µM | > 25 µM | 

Further lines, with some results ahead:

Row | IC50 [1] | IC50 [2] | IC50 [3] | SMILES | IC50 [4] | also measured
7 | 6.3 µM | > 25 µM | > 25 µM | CC(C)C(=O)Nc1ccccc1S | > 25 µM | growth inhibition (GI) (MDA-MB-468): Active; growth inhibition (GI) (MCF7 [5]): Active; growth inhibition (GI) (A-427): Active; growth inhibition (GI) (A-431): Active; growth inhibition (GI) (HCT-116): Active
8 | 7.2 µM | > 25 µM | > 25 µM | O=C(Nc1ccccc1S)c1ccccc1 | > 25 µM | 
9 | 3.4 µM | 18.4 µM | > 25 µM | O=C(Nc1ccccc1S)c1ccc(Cl)cc1 | > 25 µM | 
10 | 4.6 µM | 14.6 µM | > 25 µM | CC(C)C(=O)Sc1ccccc1NC(=O)c1ccccc1 | > 25 µM | 
